Assay [1] deals with HEL. Put plainly: Antiproliferative activity against HEL cells harboring JAK2 V617F mutant at 5 uM after 48 hrs by MTT assay. Format: functional, Homo sapiens. On the technique in general: Tetrazolium assays rely on reduction of a dye to a coloured formazan, in cell work by metabolically active cells.
The subject of a further assay is MCF7. Put plainly: Antiproliferative activity against human MCF7 cells after 48 hrs by MTT assay. It counts as functional, cell-based. The following applies: MCF7, 48 h. In short, it runs like this: (§1)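 Panel: human prostate cancer PC-3, breast cancer MCF-7, erythroleukemia HEL, myelogenous leukemia K562 and lymphoid leukemia MOLT4 lines. Cells were exposed to compound for 48 h with MTT read-out.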

In assay [2] the test system is HEL. Put plainly: Antiproliferative activity against HEL cells harboring JAK2 V617F mutant after 48 hrs by MTT assay. Format: functional, cell-based. The conditions noted are these: Homo sapiens. In short, it runs like this:
as §1

The test system of a further assay is K562. Put plainly: Antiproliferative activity against human K562 cells after 48 hrs by MTT assay. It counts as functional, cell-based. The conditions noted are these: K562, 48 h. A digest of the protocol:
as §1

Another assay concerns PC-3. Put plainly: Antiproliferative activity against human PC3 cells after 48 hrs by MTT assay. Format: functional, cell-based. The conditions noted are these: PC-3, 48 h. In short, it runs like this: as §1
The test system of another assay is MOLT-4. Put plainly: Antiproliferative activity against human MOLT4 cells after 48 hrs by MTT assay. It counts as functional, cell-based. The following applies: MOLT-4, 48 h. In short, it runs like this: as §1
For assay [3], the target named is Tyrosine-protein kinase ABL1 (Homo sapiens) (UniProt P00519). Put plainly: Inhibition of ABL (unknown origin) at 20 nM relative to control.
Assay [4] has as its target ALK tyrosine kinase receptor (Homo sapiens) (UniProt Q9UM73). Put plainly: Inhibition of ALK (unknown origin) at 20 nM relative to control.
Assay [5] has as its target RAC-alpha serine/threonine-protein kinase (Homo sapiens) (UniProt P31749). Put plainly: Inhibition of AKT1 (unknown origin) at 20 nM relative to control.
The target of assay [6] is Cyclin-dependent kinase 4 (Homo sapiens) (UniProt P11802). Put plainly: Inhibition of CDK4 (unknown origin) at 20 nM relative to control.
The target of assay [7] is Mast/stem cell growth factor receptor Kit (Homo sapiens) (UniProt P10721). Put plainly: Inhibition of c-Kit (unknown origin) at 20 nM relative to control.
Assay [8] deals with Hepatocyte growth factor receptor (Homo sapiens) (UniProt P08581). Put plainly: Inhibition of c-Met (unknown origin) at 20 nM relative to control.
Assay [9] deals with Epidermal growth factor receptor (Homo sapiens) (UniProt P00533). Put plainly: Inhibition of EGFR (unknown origin) at 20 nM relative to control.
Assay [10] concerns the target Focal adhesion kinase 1 (Homo sapiens) (UniProt Q05397). Put plainly: Inhibition of FAK (unknown origin) at 20 nM relative to control.
The target in assay [11] is Receptor-type tyrosine-protein kinase FLT3 (Homo sapiens) (UniProt P36888). Put plainly: Inhibition of FLT3 (unknown origin) at 20 nM relative to control.
Assay [12] addresses Vascular endothelial growth factor receptor 2 (Homo sapiens) (UniProt P35968). Put plainly: Inhibition of VEGFR2 (unknown origin) at 20 nM relative to control.
The target of assay [13] is Platelet-derived growth factor receptor alpha (Homo sapiens) (UniProt P16234). Put plainly: Inhibition of PDGFRalpha (unknown origin) at 20 nM relative to control.
The target of assay [14] is RAF proto-oncogene serine/threonine-protein kinase (Homo sapiens) (UniProt P04049). Put plainly: Inhibition of RAF1 (unknown origin) at 20 nM relative to control.
The target of assay [15] is Proto-oncogene tyrosine-protein kinase Src (Homo sapiens) (UniProt P12931). Put plainly: Inhibition of SRC (unknown origin) at 20 nM relative to control.
The target in assay [16] is Non-receptor tyrosine-protein kinase TYK2 (Homo sapiens) (UniProt P29597). Put plainly: Inhibition of TYK2 (unknown origin) at 20 nM relative to control.
A short description of assay [17]: Selectivity ratio of IC50 for human PC3 cells to IC50 for HEL cells harboring JAK2 V617F mutant. Format: functional.
Assay [18] can be described thus: Selectivity ratio of IC50 for human MCF7 cells to IC50 for HEL cells harboring JAK2 V617F mutant. Format: functional.
Assay [19] is described as follows: Selectivity ratio of IC50 for human MOLT4 cells to IC50 for HEL cells harboring JAK2 V617F mutant. It counts as functional.
The nature of assay [20]: Selectivity ratio of IC50 for human PC3 cells to IC50 for human K562 cells. Format: functional.
Assay [21] can be described thus: Selectivity ratio of IC50 for human MCF7 cells to IC50 for human K562 cells. It counts as functional.
The nature of assay [22]: Selectivity ratio of IC50 for human MOLT4 cells to IC50 for human K562 cells. It counts as functional.
The target in assay [23] is Tyrosine-protein kinase JAK1 (Homo sapiens, UniProt P23458). Put plainly: Inhibition of human recombinant JAK1 using Ulight-CAGAGAIETDKEYYTVKD as substrate by LANCE assay. (In general: In TR-FRET formats the signal depends on donor and acceptor labels being close together.)
For assay [24], the target named is Tyrosine-protein kinase JAK3 (Homo sapiens, UniProt P52333). Put plainly: Inhibition of human recombinant JAK3 using Ulight-CAGAGAIETDKEYYTVKD as substrate by LANCE assay.

Each structure is given as a SMILES string.

Sequence of Focal adhesion kinase 1 (Homo sapiens) (Q05397 2-1052 limits assumed): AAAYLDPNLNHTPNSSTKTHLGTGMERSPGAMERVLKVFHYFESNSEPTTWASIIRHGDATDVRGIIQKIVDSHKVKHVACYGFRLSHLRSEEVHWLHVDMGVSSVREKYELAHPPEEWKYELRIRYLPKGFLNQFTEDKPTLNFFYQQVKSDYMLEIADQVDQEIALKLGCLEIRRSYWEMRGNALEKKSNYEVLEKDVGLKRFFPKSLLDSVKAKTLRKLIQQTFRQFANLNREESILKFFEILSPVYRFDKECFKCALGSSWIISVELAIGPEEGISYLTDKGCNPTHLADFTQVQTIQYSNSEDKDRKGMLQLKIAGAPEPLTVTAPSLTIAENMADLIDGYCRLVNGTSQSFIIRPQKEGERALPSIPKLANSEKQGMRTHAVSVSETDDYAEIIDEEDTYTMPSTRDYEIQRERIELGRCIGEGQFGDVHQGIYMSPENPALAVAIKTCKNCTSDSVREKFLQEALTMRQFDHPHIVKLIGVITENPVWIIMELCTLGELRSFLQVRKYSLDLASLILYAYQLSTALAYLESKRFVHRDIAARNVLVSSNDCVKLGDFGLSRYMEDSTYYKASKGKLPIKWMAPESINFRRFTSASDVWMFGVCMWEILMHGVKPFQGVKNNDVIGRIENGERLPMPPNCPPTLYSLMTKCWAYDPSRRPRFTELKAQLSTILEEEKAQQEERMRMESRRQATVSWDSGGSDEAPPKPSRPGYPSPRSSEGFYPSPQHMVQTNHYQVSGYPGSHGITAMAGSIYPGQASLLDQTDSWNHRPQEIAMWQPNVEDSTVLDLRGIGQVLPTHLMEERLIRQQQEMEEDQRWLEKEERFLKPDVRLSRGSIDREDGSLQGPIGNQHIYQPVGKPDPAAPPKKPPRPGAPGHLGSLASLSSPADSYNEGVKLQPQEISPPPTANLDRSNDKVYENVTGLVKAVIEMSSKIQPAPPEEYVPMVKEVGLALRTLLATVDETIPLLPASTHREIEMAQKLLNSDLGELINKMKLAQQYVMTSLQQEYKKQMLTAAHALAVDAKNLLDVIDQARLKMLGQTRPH
Sequence of Mast/stem cell growth factor receptor Kit (Homo sapiens) (P10721 whole entry): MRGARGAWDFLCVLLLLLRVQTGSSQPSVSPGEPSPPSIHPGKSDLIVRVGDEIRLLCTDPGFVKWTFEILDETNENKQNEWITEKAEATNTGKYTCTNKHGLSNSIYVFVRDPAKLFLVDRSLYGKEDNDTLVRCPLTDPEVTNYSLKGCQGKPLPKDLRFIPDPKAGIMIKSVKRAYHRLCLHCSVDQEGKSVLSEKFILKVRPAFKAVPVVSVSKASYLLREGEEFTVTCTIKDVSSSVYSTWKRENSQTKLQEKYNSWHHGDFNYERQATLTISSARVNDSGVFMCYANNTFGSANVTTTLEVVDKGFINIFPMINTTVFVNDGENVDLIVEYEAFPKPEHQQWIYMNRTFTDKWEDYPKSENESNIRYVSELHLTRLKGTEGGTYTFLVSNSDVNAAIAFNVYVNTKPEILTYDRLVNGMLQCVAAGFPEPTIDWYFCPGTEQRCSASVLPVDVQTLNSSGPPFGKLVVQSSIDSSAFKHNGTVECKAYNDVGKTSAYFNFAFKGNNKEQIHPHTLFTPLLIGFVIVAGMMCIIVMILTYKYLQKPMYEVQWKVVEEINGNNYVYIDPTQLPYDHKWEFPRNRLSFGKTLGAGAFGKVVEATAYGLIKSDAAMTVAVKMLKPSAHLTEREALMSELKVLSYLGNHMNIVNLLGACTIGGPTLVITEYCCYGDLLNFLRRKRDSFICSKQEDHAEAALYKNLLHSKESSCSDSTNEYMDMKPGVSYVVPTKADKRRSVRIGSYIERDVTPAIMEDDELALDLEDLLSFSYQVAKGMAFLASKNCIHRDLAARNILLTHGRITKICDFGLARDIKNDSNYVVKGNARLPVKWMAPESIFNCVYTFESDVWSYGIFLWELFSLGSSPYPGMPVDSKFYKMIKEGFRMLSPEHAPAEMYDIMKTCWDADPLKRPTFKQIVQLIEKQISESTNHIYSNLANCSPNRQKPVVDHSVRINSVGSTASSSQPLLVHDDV
Sequence of Cyclin-dependent kinase 4 (Homo sapiens) (P11802 whole entry): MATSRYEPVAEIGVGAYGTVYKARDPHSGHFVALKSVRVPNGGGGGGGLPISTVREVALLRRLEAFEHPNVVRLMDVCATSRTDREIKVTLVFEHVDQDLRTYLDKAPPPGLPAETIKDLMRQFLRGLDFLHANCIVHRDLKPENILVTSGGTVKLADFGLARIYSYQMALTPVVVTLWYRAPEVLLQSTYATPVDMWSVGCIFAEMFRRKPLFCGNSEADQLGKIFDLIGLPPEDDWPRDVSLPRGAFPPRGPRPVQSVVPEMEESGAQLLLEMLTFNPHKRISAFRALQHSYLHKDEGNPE
Sequence of RAF proto-oncogene serine/threonine-protein kinase (Homo sapiens) (P04049 whole entry): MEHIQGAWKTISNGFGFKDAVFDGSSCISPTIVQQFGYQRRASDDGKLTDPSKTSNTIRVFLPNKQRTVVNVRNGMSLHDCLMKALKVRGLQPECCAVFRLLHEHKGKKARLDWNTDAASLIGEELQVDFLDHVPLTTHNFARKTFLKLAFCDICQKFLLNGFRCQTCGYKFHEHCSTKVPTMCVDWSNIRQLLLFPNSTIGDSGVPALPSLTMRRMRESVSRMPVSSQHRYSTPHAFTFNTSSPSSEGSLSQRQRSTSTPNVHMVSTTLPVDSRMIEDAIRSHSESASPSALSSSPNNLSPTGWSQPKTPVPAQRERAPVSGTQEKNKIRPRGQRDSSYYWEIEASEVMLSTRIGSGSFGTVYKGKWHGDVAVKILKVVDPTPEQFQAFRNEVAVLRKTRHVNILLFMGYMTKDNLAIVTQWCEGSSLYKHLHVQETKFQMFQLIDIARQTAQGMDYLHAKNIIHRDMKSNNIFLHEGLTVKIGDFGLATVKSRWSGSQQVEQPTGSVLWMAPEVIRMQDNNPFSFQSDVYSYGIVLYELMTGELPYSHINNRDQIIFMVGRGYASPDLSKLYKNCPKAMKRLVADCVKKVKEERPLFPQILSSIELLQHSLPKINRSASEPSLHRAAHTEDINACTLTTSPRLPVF
Sequence of Receptor-type tyrosine-protein kinase FLT3 (Homo sapiens) (P36888 whole entry): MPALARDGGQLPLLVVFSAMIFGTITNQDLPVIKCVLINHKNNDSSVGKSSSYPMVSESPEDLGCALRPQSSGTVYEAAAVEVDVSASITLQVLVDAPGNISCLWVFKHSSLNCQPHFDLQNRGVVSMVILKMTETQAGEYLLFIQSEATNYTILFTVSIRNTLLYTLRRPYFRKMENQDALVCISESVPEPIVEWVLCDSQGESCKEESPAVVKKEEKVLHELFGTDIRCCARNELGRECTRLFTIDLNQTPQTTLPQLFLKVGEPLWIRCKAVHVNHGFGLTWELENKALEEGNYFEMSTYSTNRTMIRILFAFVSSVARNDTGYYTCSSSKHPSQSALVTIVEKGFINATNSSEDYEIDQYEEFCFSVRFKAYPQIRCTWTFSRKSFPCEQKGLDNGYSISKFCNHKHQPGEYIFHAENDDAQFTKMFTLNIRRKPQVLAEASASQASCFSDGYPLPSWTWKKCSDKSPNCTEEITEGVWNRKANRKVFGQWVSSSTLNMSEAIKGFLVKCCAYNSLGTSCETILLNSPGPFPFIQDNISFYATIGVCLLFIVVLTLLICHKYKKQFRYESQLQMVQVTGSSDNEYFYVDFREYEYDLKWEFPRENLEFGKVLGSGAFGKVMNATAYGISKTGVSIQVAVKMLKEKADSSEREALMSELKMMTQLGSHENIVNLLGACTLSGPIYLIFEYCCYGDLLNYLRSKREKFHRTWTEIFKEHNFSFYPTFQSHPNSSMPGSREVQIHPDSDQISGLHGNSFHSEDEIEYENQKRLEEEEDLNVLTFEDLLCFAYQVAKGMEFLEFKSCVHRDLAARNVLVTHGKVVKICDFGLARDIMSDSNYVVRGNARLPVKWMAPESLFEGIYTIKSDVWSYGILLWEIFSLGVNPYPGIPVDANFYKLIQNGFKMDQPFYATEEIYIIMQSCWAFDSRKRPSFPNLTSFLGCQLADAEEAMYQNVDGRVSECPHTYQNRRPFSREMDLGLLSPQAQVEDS
Sequence of Tyrosine-protein kinase ABL1 (Homo sapiens) (P00519 whole entry): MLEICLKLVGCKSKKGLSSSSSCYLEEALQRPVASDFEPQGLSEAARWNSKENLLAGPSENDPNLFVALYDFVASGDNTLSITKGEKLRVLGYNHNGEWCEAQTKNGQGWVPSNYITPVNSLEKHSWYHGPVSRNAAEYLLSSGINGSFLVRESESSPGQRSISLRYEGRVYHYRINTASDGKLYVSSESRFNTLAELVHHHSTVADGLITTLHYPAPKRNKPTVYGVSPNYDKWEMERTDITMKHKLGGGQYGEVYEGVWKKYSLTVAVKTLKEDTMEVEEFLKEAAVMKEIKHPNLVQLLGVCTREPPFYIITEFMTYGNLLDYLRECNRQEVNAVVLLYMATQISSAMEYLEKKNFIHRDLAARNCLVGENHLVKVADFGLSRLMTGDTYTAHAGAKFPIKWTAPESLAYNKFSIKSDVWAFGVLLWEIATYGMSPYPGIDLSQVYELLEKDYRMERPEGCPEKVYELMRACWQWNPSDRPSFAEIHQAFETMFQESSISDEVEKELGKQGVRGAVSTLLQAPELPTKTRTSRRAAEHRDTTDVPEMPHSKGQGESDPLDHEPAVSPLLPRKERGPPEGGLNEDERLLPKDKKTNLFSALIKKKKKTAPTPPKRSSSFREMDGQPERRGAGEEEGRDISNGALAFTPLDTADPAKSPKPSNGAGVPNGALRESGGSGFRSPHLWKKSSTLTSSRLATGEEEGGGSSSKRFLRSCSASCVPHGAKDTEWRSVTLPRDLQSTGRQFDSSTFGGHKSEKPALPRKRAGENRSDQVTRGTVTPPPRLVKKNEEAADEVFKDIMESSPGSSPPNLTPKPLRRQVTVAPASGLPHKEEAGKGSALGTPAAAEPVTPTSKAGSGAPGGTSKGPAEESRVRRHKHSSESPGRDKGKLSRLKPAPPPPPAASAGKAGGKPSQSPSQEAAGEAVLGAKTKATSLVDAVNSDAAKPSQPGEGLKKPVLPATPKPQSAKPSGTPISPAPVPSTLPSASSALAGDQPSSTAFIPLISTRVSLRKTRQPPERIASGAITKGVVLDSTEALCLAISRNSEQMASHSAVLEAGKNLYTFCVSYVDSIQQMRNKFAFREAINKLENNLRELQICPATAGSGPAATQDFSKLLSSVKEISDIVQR

In the assay on HEL [1], `Clc1ccc(Nc2ccnc(Nc3cn[nH]c3)n2)cc1` yielded an Activity of less than 50%.

In the assay with HEL [1], `c1ccc(Nc2nc(Nc3cn[nH]c3)nc3ccccc23)cc1` yielded an Activity of less than 50%.

`COc1ccc(Nc2nc(Nc3cn[nH]c3)nc3ccccc23)cc1` displayed an Activity with HEL [1] of less than 50%.

As for `Clc1cccc(Nc2nc(Nc3cn[nH]c3)nc3ccccc23)c1`, the Activity in the assay on HEL [1] was less than 50%. Besides, the 50% inhibitory concentration (IC50) – broadly, the point on the concentration scale where inhibition reaches its midpoint – in the assay on MCF7 is greater than 5000 nM; with HEL [2], 9710 nM; in the assay on K562, greater than 8300 nM.

Regarding `Fc1cnc(Nc2cn[nH]c2)nc1Nc1ccccc1`, in the assay on HEL [1], the Activity is on record as less than 50%.

Molecule `Clc1ccc(Nc2nc(Nc3cn[nH]c3)nc3[nH]ccc23)cc1` gave an Activity with HEL [1] greater than 50%.

`Clc1ccccc1CNc1nc(Nc2cn[nH]c2)nc2[nH]ccc12` showed an Activity with HEL [1] greater than 50%. Besides, the IC50 in the assay on PC-3 is 13500 nM; in the assay with MCF7, greater than 5000 nM; in the assay on K562 it was 3720 nM; in the assay with MOLT-4 it was greater than 5000 nM.

The molecule `c1ccc(Nc2nc(Nc3cn[nH]c3)nc3[nH]ccc23)cc1` returned an Activity with HEL [1] greater than 50%. Also, the IC50 in the assay on PC-3 is 4470 nM; in the assay with MCF7, greater than 5000 nM; with HEL [2], 350 nM; in the assay on K562 it was 370 nM; with MOLT-4, greater than 5000 nM. Also, the inhibition (usually the change of the read-out against control, counted positive when it falls) in assay [3] was 3.1%; in assay [4], 15.1%; in assay [5], -3%; in assay [6] it was -5.3%; in assay [7] it was 0.6%; in [8], 6.3%. For the same molecule, the inhibition was determined as 8.3% in assay [9]; 7.4% in assay [10]; 15.2% in assay [11]; 0% in assay [12]; 11.9% in assay [13]; 3.7% in assay [14]. Further, the inhibition in [15] was determined as 12.6%; in assay [16] it was 34.6%. Besides, the “Ratio IC50” value in assay [17], in [18], in assay [19], in assay [20], in [21] and in assay [22] was greater than 10 throughout.

For the molecule `N#Cc1ccccc1Nc1ccnc(Nc2cn[nH]c2)n1`, in the assay with HEL [1], the Activity was less than 50%.

For `COc1ccc(Nc2nc(Nc3cn[nH]c3)ncc2Cl)cc1`, the Activity in the assay on HEL [1] was greater than 50%. The half-inhibitory concentration (IC50) was 2300 nM in the assay on PC-3, 1760 nM in the assay on HEL [2] and 2080 nM in the assay on K562.

In the assay with HEL [1], `Clc1ccccc1Nc1nc(Nc2cn[nH]c2)ncc1Cl` returned an Activity greater than 50%. Moreover, the 50% inhibitory concentration (IC50) in the assay on PC-3 amounted to 1130 nM; with MCF7, 1100 nM; in the assay with HEL [2] it was 1240 nM; in the assay on K562, 1290 nM; in the assay on MOLT-4, 1260 nM.

In the case of `COc1ccc(Nc2nc(Nc3cn[nH]c3)ncc2F)cc1`, the Activity in the assay with HEL [1] is less than 50%.

In the assay on HEL [1], `Clc1ccccc1CNc1nc(Nc2cn[nH]c2)nc2ccccc12` gave an Activity of less than 50%.

The molecule `Clc1ccc(Nc2nc(Nc3cn[nH]c3)nc3ccccc23)cc1` had an Activity with HEL [1] of less than 50%.

Molecule `C#Cc1cccc(Nc2nc(Nc3cn[nH]c3)nc3ccccc23)c1` gave an Activity in the assay on HEL [1] of less than 50%.

In the assay on HEL [1], `Clc1cnc(Nc2cn[nH]c2)nc1Nc1ccccc1` had an Activity greater than 50%. The IC50 in the assay on PC-3 was 5380 nM; in the assay on MCF7 it was 3660 nM; in the assay on HEL [2], 5930 nM; in the assay with K562, greater than 8300 nM; in the assay on MOLT-4, greater than 5000 nM.

With `Clc1ccccc1Nc1ccnc(Nc2cn[nH]c2)n1`, in the assay on HEL [1], the Activity was less than 50%.

Consider `Fc1ccc(Nc2nc(Nc3cn[nH]c3)ncc2Cl)cc1`, for which the Activity with HEL [1] was greater than 50%. Moreover, the IC50 stood at 1030 nM with PC-3; 1870 nM in the assay with MCF7; 1180 nM in the assay on HEL [2]; 1860 nM with K562; 3280 nM in the assay with MOLT-4.

In the assay with HEL [1], `Clc1ccc(Nc2nc(Nc3cn[nH]c3)ncc2Cl)cc1` came in with an Activity greater than 50%. The concentration for half-maximal inhibition (IC50) with PC-3 was found to be 2570 nM; in the assay on MCF7, 1930 nM; in the assay with HEL [2], 1530 nM; in the assay with K562 it was 1700 nM; in the assay with MOLT-4, 1370 nM.

As to `COc1ccc(Nc2nc(Nc3cn[nH]c3)nc3[nH]ccc23)cc1`, the Activity in the assay on HEL [1] is listed as greater than 50%.

On to `C#Cc1cccc(Nc2ccnc(Nc3cn[nH]c3)n2)c1`, for which the Activity with HEL [1] is recorded as less than 50%.

As for `N#CC[C@H](C1CCCC1)n1cc(-c2ncnc3[nH]ccc23)cn1` [RUXOLITINIB], the IC50 with PC-3 is greater than 5000 nM; with MCF7 it was greater than 5000 nM; in the assay with HEL [2] it was 2620 nM; in the assay with K562, 10300 nM.

Turning to `Clc1cccc(Nc2nc(Nc3cn[nH]c3)ncc2Cl)c1`, the IC50 in assay [23] worked out at 3.4 nM; in assay [24], 3.5 nM; with PC-3, 1080 nM; with MCF7 it was 1330 nM; in the assay with HEL [2], 1080 nM; in the assay on K562, 770 nM. In addition, the 50% inhibitory concentration (IC50) with MOLT-4 was determined as 1610 nM. The same molecule came in with an Activity in the assay with HEL [1] greater than 50%. Further, the inhibition is -3.1% in [3]; 6.9% in [4]; 7.5% in [5]; 36.2% in assay [6]; 12.1% in assay [7]; 17.9% in assay [8]. Moreover, the inhibition in assay [9] was 10.5%; in assay [10] it was 33.5%; in assay [11], 78.7%; in [12], 48.6%; in assay [13] it was 54.1%; in [14] it was -7.1%. For the same molecule, the values for the inhibition in assay [15] and in assay [16] were 27% and 79.4%, respectively.

On to `Fc1cnc(Nc2cn[nH]c2)nc1Nc1ccc(Cl)cc1`, for which the Activity in the assay on HEL [1] is on record as less than 50%. The IC50 in the assay with PC-3 turned out to be 10400 nM; in the assay with HEL [2] it was 3960 nM; in the assay with K562 it was 3790 nM.

These data come from ChEMBL document CHEMBL4428138, “Design, Synthesis, and Antitumor Evaluation of 4-Amino-(1H)-pyrazole Derivatives as JAKs Inhibitors” (ACS Med Chem Lett, 2016).
